Results: ChEMBL document CHEMBL1124067, “Design of potent cyclic gonadotropin releasing hormone antagonists” (J Med Chem, 1988)
Where “and” joins values, the source holds several entries; their conditions need not be identical. Equal entries are not always repeated. Positions of bridges follow the written chain, without caps; N, C: chain ends. Non-standard residues stand in square brackets, D forms with d. Residues, ends and D or L forms follow the SMILES beside them. dPhe(4-Cl) = N[C@H](Cc1ccc(Cl)cc1)C(=O)O; dPhe(4-F) = N[C@H](Cc1ccc(F)cc1)C(=O)O; d2Nal = N[C@H](Cc1ccc2ccccc2c1)C(=O)O; d3Pal = N[C@H](Cc1cccnc1)C(=O)O

What was measured:
[1] = tested on: Rattus norvegicus; assay: Effect of oral administration of compound (1 mg) on LH secretion by castrated male rats; ng of LH/mL; type: functional
Method in brief: (§1)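 Adult Sprague-Dawley male rats, castrated under light ether anesthesia 7-10 days before assay. Peptide dissolved in 2 N HOAc, then diluted in 0.1% BSA-0.04 M phosphate buffer pH 7.4. Given by gavage tube (0.5 mL) under ether. Blood sampled before treatment and 5 h after. Plasma LH in ng/mL, mean ± SEM, five rats per treatment.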

[2] = biological target: T1, Gonadotropin-releasing hormone receptor (Rattus norvegicus) (UniProt P30969); assay: Inhibition of GnRH-stimulated LH secretion by cultured dispersed anterior pituitary cells; type: functional, cell-based; settings: Pituitary gland cell
T1 sequence (whole entry): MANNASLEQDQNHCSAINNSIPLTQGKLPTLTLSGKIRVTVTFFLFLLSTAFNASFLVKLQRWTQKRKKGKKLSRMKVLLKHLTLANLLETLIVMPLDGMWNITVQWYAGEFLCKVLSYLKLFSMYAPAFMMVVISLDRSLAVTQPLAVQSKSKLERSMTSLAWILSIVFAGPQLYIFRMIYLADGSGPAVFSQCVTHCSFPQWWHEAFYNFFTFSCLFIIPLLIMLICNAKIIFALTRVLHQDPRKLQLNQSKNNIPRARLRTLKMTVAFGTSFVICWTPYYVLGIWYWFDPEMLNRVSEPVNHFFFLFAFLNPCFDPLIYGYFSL
Method in brief: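 Cultured dispersed anterior pituitary cells. Antagonist inhibition of GnRH-stimulated LH secretion measured. Potency expressed relative to the standard [Ac-Δ3Pro1,DFpa2,DTrp3,6]GnRH (=1), with confidence range in parentheses.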

[3] = tested on: Rattus norvegicus; assay: In vivo antiovulatory assay (AOA) carried out in rats injected sc; type: functional
Method in brief: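 Antiovulatory assay following Corbin and Beattie. Cycling rats injected sc at noon on proestrus with peptide dissolved in saline (200 μL). Dose in micrograms; read-out is the number of rats ovulating out of the total.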

[4] = biological target: T2, Gonadotropin-releasing hormone receptor (Rattus norvegicus, UniProt P30969); assay: Inhibitory binding constant for Gonadotropin-releasing hormone receptor
T2 sequence (P30969 whole entry): T1 sequence (whole entry)

[5] = organism: Rattus norvegicus; assay: Effect on GnRH-induced LH secretion in intact male rats at 100 ug of compound along with 50 ng of GnRH; ng of LH/mL; type: functional
Method in brief: (§2)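 Intact adult male Sprague-Dawley rats. Antagonist injected iv into the jugular vein (1 mL) under ether, immediately before GnRH. Peptide dissolved in 2 N HOAc, then diluted in 0.1% BSA-0.04 M phosphate buffer pH 7.4. Blood taken 10 min after injection. Plasma LH in ng/mL ± SEM, six rats per treatment.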

[6] = tested on: Rattus norvegicus; assay: Effect of oral administration of compound (3 mg) on LH secretion by castrated male rats; ng of LH/mL; type: functional; method in brief: as §1
[7] = organism: Rattus norvegicus; assay: Effect on GnRH-induced LH secretion in intact male rats at 25 ug of compound along with 50 ng of GnRH; ng of LH/mL; type: functional; method in brief: as §2
[8] = organism: Rattus norvegicus; assay: Effect on GnRH-induced LH secretion in intact male rats at 50 ng of compound; ng of LH/mL; type: functional
[9] = organism: Rattus norvegicus; assay: Effect on GnRH-induced LH secretion in intact male rats at 20 ng of compound; ng of LH/mL; type: functional

Q: `CC(=O)N[C@H](Cc1ccc2ccccc2c1)C(=O)N[C@H](Cc1ccc(F)cc1)C(=O)N[C@H](Cc1c[nH]c2ccccc12)C(=O)N[C@@H](CO)C(=O)N[C@@H](Cc1ccc(O)cc1)C(=O)N[C@H](CCCN=C(N)N)C(=O)N[C@@H](CC(C)C)C(=O)N[C@@H](CCCN=C(N)N)C(=O)N1CCC[C@H]1C(=O)NCC(N)=O` (Ac-[d2Nal][dPhe(4-F)][dW]SY[dR]LRPG-NH2) was tested. Which Activity [1] did it give?
A: 6.4

Q: And the Relative potency [2]?
A: 0.6

Q: And the Dose [3]?
A: 1 µg

Q: What about the Kd [4] of the same compound?
A: 0.64 nM

Q: Which Activity [5] does the source give for `CC(=O)N[C@H](Cc1ccc2ccccc2c1)C(=O)N[C@H](Cc1ccc(Cl)cc1)C(=O)N[C@H](Cc1cccnc1)C(=O)N[C@H]1CSSC[C@@H](C(N)=O)NC(=O)[C@@H]2CCCN2C(=O)[C@H](CCCNC(=N)N)NC(=O)[C@H](CC(C)C)NC(=O)[C@@H](Cc2cccnc2)NC(=O)[C@H](CCCNC(=N)N)NC1=O` (Ac-[d2Nal][dPhe(4-Cl)][d3Pal]CR[d3Pal]LRPC-NH2; disulfide 4-10) here?
A: 1.4

Q: What about the Activity [6] of the same compound?
A: 8.31

Q: And the Activity [7]?
A: 1.62

Q: What about the Dose [3] of the same compound?
A: 10 µg and 25 µg

Q: What does the source list for `CC(C)C[C@H](NC(=O)CNC(=O)[C@H](Cc1ccc(O)cc1)NC(=O)[C@H](CO)NC(=O)[C@H](Cc1c[nH]c2ccccc12)NC(=O)[C@H](Cc1cnc[nH]1)NC(=O)[C@@H]1CCC(=O)N1)C(=O)N[C@@H](CCCNC(=N)N)C(=O)N1CCC[C@H]1C(=O)NCC(N)=O` [GONADORELIN]?
A: Activity [8]: 2.42; Activity [9]: 1.84
